Consider four compounds from ChEMBL document CHEMBL5150021, “Identification of 5-(Aryl/Heteroaryl)amino-4-quinolones as Potent Membrane-Disrupting Agents to Combat Antibiotic-Resistant Gram-Positive Bacteria” (J Med Chem, 2022).

The CC50 is the concentration that lowers cell viability or growth by half.

Data set [1] has as its system Staphylococcus aureus. The data set can be described thus: Antibacterial activity against methicillin resistant Staphylococcus aureus FPR3757 assessed as inhibition of bacterial growth incubated for 24 hrs by CLSI based method. The data set is classed as functional. The settings on record: read-out: MIC100. An outline of the steps:
(§1)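 It was mixed 1:1 with twofold serial compound dilutions and incubated stationary at 37 °C for 24 h. MIC was the lowest concentration giving complete inhibition of observable growth, with an oxacillin control.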

Data set [2] is described as follows: Therapeutic index, ratio of CC50 for Cytotoxicity against sheep erythrocytes to MIC for antibacterial activity against methicillin resistant Staphylococcus aureus FPR3757. The data set is classed as toxicity. The gist of the method:
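Ratio of erythrocyte CC50 to MRSA FPR3757 MIC. For hemolysis, 4% washed sheep erythrocytes were mixed 1:1 with twofold compound dilutions in PBS and incubated 1 h at 37 °C. Supernatant A540 was read after centrifugation and normalized between DMSO and Triton X-100 (100% lysis). Triplicates. Highest concentration tested: 32 μg/mL.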

A short description of data set [3]: Cytotoxicity against sheep erythrocytes assessed as reduction in cell viability. It counts as toxicity, cell-based, Ovis aries, Erythrocyte. The gist of the method: (§2)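 4% sheep erythrocytes mixed 1:1 with twofold serial compound dilutions in PBS, incubated stationary 1 h at 37 °C, then centrifuged at 500g for 5 min. Supernatant A540 is measured and percent hemolysis is calculated relative to DMSO vehicle (0%) and Triton X-100 (100%). Triplicate, mean ± SD.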

Another data set relates to Erythrocyte. The data set can be described thus: Hemolytic activity in sheep erythrocytes at 32 ug/ml incubated for 1 hr. The note with it: dose 32 µg/ml. It counts as toxicity, cell-based, Ovis aries. The gist of the method:
as §2

The subject of data set [4] is Staphylococcus aureus. In words: Antibacterial activity against methicillin-resistant Staphylococcus aureus N315 assessed as inhibition of bacterial growth incubated for 24 hrs by CLSI based method. The data set is classed as functional. The gist of the method: (§3)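 Broth microdilution per CLSI. Equal volume of twofold serial compound dilutions added. Incubated stationary at 37 °C for 24 h. MIC taken as lowest concentration giving complete inhibition of visible growth. Oxacillin control for Gram-positives, ceftriaxone for Gram-negatives.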

Data set [5] concerns Staphylococcus aureus. In words: Antibacterial activity against methicillin-resistant Staphylococcus aureus MW2 assessed as inhibition of bacterial growth incubated for 24 hrs by CLSI based method. The data set is classed as functional. The gist of the method:
as §3

For data set [6], the system named is Staphylococcus epidermidis. In words: Antibacterial activity against Staphylococcus epidermidis NIF104008 assessed as inhibition of bacterial growth incubated for 24 hrs by CLSI based method. It counts as functional. The gist of the method: as §3
The subject of data set [7] is Staphylococcus epidermidis. In words: Antibacterial activity against Staphylococcus epidermidis NIF104003 assessed as inhibition of bacterial growth incubated for 24 hrs by CLSI based method. The data set is classed as functional. An outline of the steps: as §3
The test system of another data set is Klebsiella pneumoniae. In words: Antibacterial activity against Klebsiella pneumoniae 7117 assessed as inhibition of bacterial growth incubated for 24 hrs by CLSI based method. The data set is classed as functional. The gist of the method: as §3
Data set [8] has as its system Cell membrane. The data set can be described thus: Induction of cell membrane damage in Staphylococcus aureus USA300 assessed as cross-wall-septum formation with reduced splitting at 1 times MIC measured after 10 mins by TEM analysis. It counts as subcellular.
The subject of data set [9] is Enterococcus faecium. The data set can be described thus: Antibacterial activity against Enterococcus faecium DHMC #1 assessed as inhibition of bacterial growth incubated for 24 hrs by CLSI based method. It counts as functional. An outline of the steps:
as §3

Data set [10] has as its system Staphylococcus aureus. The data set can be described thus: Antibacterial activity against community-associated methicillin-resistant Staphylococcus aureus USA300 FPR3757 assessed as inhibition of bacterial growth incubated for 24 hrs by CLSI based method. It counts as functional. The gist of the method:
as §1

Data set [11] has as its system Cell membrane. In words: Induction of cell membrane damage in Staphylococcus aureus USA300 assessed as mesosome-like membrane inclusions at 1 times MIC measured after 1 hrs by TEM analysis. The gist of the method: (§4)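 Fixed in glutaraldehyde/paraformaldehyde in cacodylate pH 7.4, post-fixed with osmium tetroxide, stained with uranyl acetate, resin-embedded, thin-sectioned and imaged by TEM.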

Data set [12] deals with Cell membrane. In words: Induction of cell membrane damage in Staphylococcus aureus USA300 assessed as membrane wrinkling at 1 times MIC measured after 1 hrs by TEM analysis. The gist of the method: as §4
The subject of data set [13] is Cell membrane. The data set can be described thus: Induction of cell membrane damage in Staphylococcus aureus USA300 assessed as bulging of the septum at 1 times MIC measured after 1 hrs by TEM analysis. An outline of the steps: as §4
Data set [14] relates to Staphylococcus aureus. The data set can be described thus: Antibacterial activity against methicillin resistant Staphylococcus aureus FPR3757 assessed as inhibition of bacterial growth incubated for 24 hrs in presence of 10% FBS by CLSI based method. It counts as functional. An outline of the steps: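 CLSI broth microdilution against MRSA FPR3757 (USA300) in Mueller–Hinton broth supplemented with 10% serum (fetal bovine or mouse). Inoculum 10⁶ CFU/mL with twofold serial compound dilutions, stationary incubation at 37 °C for 24 h. MIC read as lowest concentration with complete inhibition of visible growth.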

In data set [15] the test system is Enterococcus faecium. In words: Antibacterial activity against Enterococcus faecium ATCC19579 assessed as inhibition of bacterial growth incubated for 24 hrs by CLSI based method. It counts as functional. The gist of the method:
as §3

The test system of data set [16] is Enterococcus faecalis. The data set can be described thus: Antibacterial activity against Enterococcus faecalis ATCC700802 assessed as inhibition of bacterial growth incubated for 24 hrs by CLSI based method. The data set is classed as functional. The gist of the method:
as §3

Data set [17] has as its system Vero. In words: Cytotoxicity against African green monkey Vero cells assessed as increase in LDH release at 0.47 to 30 uM incubated for 24 hrs. The settings on record: chlorocebus sabaeus, dose 0.47-30 µM. It counts as toxicity, cell-based. An outline of the steps: (§5)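 Confluent Vero cells (maintained in RPMI 1640 + 10% FBS, 37 °C, 5% CO2) exposed to compound at 0.47–30 μM (twofold dilutions) in serum-free medium for 24 h at 37 °C. LDH in supernatant is measured colorimetrically at 490 nm and expressed as percent of 2% detergent positive control.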
(Release of lactate dehydrogenase indicates damage to the cell membrane.)

For a further data set, the system named is Escherichia coli. The data set can be described thus: Antibacterial activity against Escherichia coli DHMC-1 assessed as inhibition of bacterial growth incubated for 24 hrs by CLSI based method. The data set is classed as functional. An outline of the steps:
as §3

The test system of data set [18] is Vero. In words: Cytotoxicity against African green monkey Vero cells assessed as increase in LDH release at 30 uM incubated for 24 hrs relative to control. The settings on record: chlorocebus sabaeus. It counts as toxicity, cell-based. An outline of the steps: as §5
For a further data set, the system named is Enterobacter cloacae. In words: Antibacterial activity against Enterobacter cloacae ND-21 assessed as inhibition of bacterial growth incubated for 24 hrs by CLSI based method. The data set is classed as functional. The gist of the method: as §3
The subject of data set [19] is Staphylococcus aureus. In words: microbe, parasite or virus in culture. The note with it: USA300 FPR3757, 24 h.
The subject of the next data set is Candida albicans. The data set can be described thus: Antifungal activity against Candida albicans SC5314 assessed as inhibition of bacterial growth incubated for 24 hrs by CLSI based method. It counts as functional. An outline of the steps:
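Broth microdilution per CLSI. It is mixed 1:1 with twofold serial compound dilutions and incubated stationary at 35 °C for 24 h. MIC is read as the lowest concentration with no observable growth.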

Data set [20] relates to Staphylococcus aureus. In words: Antibacterial activity against methicillin-resistant Staphylococcus aureus NRS71 assessed as inhibition of bacterial growth incubated for 24 hrs by CLSI based method. It counts as functional. An outline of the steps: as §3
Data set [21] relates to Enterococcus faecalis. In words: Antibacterial activity against Enterococcus faecalis DHMC #1 assessed as inhibition of bacterial growth incubated for 24 hrs by CLSI based method. The data set is classed as functional. The gist of the method:
as §3

The subject of data set [22] is Staphylococcus aureus. The data set can be described thus: Antibacterial activity against methicillin-resistant Staphylococcus aureus COL assessed as inhibition of bacterial growth incubated for 24 hrs by CLSI based method. It counts as functional. The gist of the method: as §3
Data set [23] can be described thus: Protein binding in human plasma at […] incubated for 4 hrs under shaking condition by LC-MS/MS based equilibrium dialysis method. It counts as ADME, cell-free. An outline of the steps: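 Rapid equilibrium dialysis (8k MWCO). Compound is spiked into human plasma at 10 μg/mL and dialysed against DPBS pH 7.4 with shaking for 4 h at 37 °C. Matrices are matched, proteins precipitated with methanol containing internal standard, and both chambers quantified by LC-MS/MS against a calibration curve. Percent free and bound are calculated from chamber concentrations.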

Values after ≈ are worked out from the molar mass of the structure shown. Active and inactive are the calls of the source. No cut-off for these calls is given here.

As to `O=c1cc(C(F)(F)F)[nH]c2cc(C(F)(F)F)cc(Nc3ccc(Cl)c(Cl)c3)c12`, the MIC with Staphylococcus aureus [1] was under 0.0625 µg/mL. In data set [2], the selectivity ratio was over 500. Moreover, the CC50 in data set [3] was over 32 µg/mL. Further, the Activity result with Erythrocyte is given as “Non-Toxic”.

Consider `Fc1cc2nc(C(F)(F)F)cc(Nc3ccc(C(F)(F)F)cn3)c2cc1F`, for which the MIC with Staphylococcus aureus [1] is 0.25 µg/mL (≈ 0.636 µM). For the same compound, in the data set with Erythrocyte, the Activity entry is reported as “Toxic”.

For the compound `O=c1cc(C(F)(F)F)[nH]c2cc(C(F)(F)F)cc(N[C@H]3CC[C@H](C(F)(F)F)CC3)c12`, the MIC with Staphylococcus aureus [4] was 0.125 µg/mL (≈ 0.28 µM); with Staphylococcus aureus [1] it was 0.125 µg/mL (≈ 0.28 µM); in the data set on Staphylococcus aureus [5], 0.125 µg/mL (≈ 0.28 µM); in data set [6], 0.125 µg/mL (≈ 0.28 µM); in data set [7], 0.125 µg/mL (≈ 0.28 µM); in the data set on Klebsiella pneumoniae it was over 128 µg/mL. The MIC in the data set on Enterococcus faecium [9] is 0.25 µg/mL (≈ 0.56 µM); in the data set with Staphylococcus aureus [10], 0.5 µg/mL (≈ 1.12 µM); in the data set on Staphylococcus aureus [14], 4 µg/mL; in the data set with Enterococcus faecium [15], 0.25 µg/mL (≈ 0.56 µM); with Enterococcus faecalis [16], 2 µg/mL (≈ 4.48 µM); with Escherichia coli, over 128 µg/mL. Also, the MIC in the data set with Enterobacter cloacae is over 128 µg/mL; in the data set on Candida albicans, over 256 µg/mL; with Staphylococcus aureus [20], 0.0625 µg/mL (≈ 0.14 µM); with Enterococcus faecalis [21], 0.125 µg/mL (≈ 0.28 µM); in the data set with Staphylococcus aureus [22], under 0.06 µg/mL. Besides, the result with Cell membrane [8], with Cell membrane [11], in the data set with Cell membrane [12] and in the data set on Cell membrane [13] was Active. The Activity entry is given as “Non-Toxic” with Vero [17], 20% with Vero [18] and “Non-Toxic” in the data set with Erythrocyte. The same compound displayed an MBC against Staphylococcus aureus [19] of 4 µg/mL (≈ 8.96 µM). The same compound displayed a PPB in data set [23] of 99.9%.

Turning to `Fc1ccc2c(Nc3ccc(C(F)(F)F)cn3)cc(C(F)(F)F)nc2c1`, in the data set on Staphylococcus aureus [1], the MIC stood at 1 µg/mL (≈ 2.66 µM). Also, in the data set on Erythrocyte, the Activity result is “Non-Toxic”.
